Data taken from ChEMBL document CHEMBL1138592, “Pyridopyrimidine based cannabinoid-1 receptor inverse agonists: Synthesis and biological evaluation” (Bioorg Med Chem Lett, 2009).

Key:
Rattus norvegicus [1] = assay: Antiobesity activity in high fat diet-induced obese Sprague-Dawley rat model assessed as suppression of food intake at 10 mg/kg, po after 18 hrs; format: functional
Rattus norvegicus [2] = assay: Antiobesity activity in high fat diet-induced obese Sprague-Dawley rat model assessed as change in overnight body weight at 10 mg/kg, po after 18 hrs; format: functional
Cannabinoid receptor 2 = Cannabinoid receptor 2 (Homo sapiens, UniProt P34972); assay: Binding affinity to human cannabinoid CB2R expressed in CHO cells; format: cell-based
Chain of Cannabinoid receptor 2 (P34972 whole entry): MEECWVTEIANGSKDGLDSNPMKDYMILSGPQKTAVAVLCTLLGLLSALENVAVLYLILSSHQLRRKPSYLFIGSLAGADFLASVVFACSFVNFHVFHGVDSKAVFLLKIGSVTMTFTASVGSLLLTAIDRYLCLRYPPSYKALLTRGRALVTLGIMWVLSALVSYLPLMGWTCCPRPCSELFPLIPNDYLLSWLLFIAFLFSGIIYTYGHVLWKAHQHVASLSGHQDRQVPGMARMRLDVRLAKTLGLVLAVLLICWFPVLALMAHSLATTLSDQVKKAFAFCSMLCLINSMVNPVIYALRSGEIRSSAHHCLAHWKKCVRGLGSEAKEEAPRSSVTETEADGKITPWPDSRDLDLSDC

Cannabinoid receptor 1 = Cannabinoid receptor 1 (Homo sapiens, UniProt P21554); assay: Inverse agonist activity at human cannabinoid CB1R expressed in CHO cells assessed as effect on cAMP accumulation; format: functional, cell-based
Chain of Cannabinoid receptor 1 (P21554 whole entry): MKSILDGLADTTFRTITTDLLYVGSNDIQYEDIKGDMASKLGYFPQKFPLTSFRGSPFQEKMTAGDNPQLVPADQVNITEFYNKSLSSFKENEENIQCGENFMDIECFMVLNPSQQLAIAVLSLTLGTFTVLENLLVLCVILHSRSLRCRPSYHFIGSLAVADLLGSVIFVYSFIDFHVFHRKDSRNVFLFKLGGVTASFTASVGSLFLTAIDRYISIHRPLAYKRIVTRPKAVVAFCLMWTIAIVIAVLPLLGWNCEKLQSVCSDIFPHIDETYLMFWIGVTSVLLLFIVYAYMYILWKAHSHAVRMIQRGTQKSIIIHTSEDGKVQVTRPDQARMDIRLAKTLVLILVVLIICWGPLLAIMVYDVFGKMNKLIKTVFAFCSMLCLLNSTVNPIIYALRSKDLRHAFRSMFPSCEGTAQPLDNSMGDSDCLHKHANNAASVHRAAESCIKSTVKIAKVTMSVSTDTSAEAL

[3] = Half life in rat; format: ADME, organism-based; details: in vivo
[4] = Ratio of drug level in brain to plasma in rat after 4 hrs; format: ADME; details: brain and plasma
[5] = Plasma clearance in rat; format: ADME, organism-based
Rattus norvegicus [6] = assay: Antiobesity activity in high fat diet-induced obese Sprague-Dawley rat model assessed as suppression of food intake at 3 mg/kg, po after 18 hrs of last dose relative to control; format: functional
[7] = Bioavailability in rat; format: ADME, organism-based; details: in vivo
Rattus norvegicus [8] = assay: Antiobesity activity in high fat diet-induced obese Sprague-Dawley rat model assessed as change in body weight at 3 mg/kg, po after 18 hrs of last dose relative to control; format: functional
[9] = Ratio of drug level in brain to plasma in rat after 0.25 hrs; format: ADME; details: brain and plasma
[10] = Half life in dog; format: ADME, organism-based, Canis lupus familiaris; details: in vivo
[11] = Half life in monkey; format: ADME, organism-based, Macaca mulatta; details: rhesus monkey, in vivo
Summary of the method: (§1)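 Pharmacokinetic study in rhesus macaque. Reported parameters are bioavailability F (%), half-life T1/2 (h) and plasma clearance Clp (mL/min/kg).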

[12] = Plasma clearance in dog; format: ADME, organism-based, Canis lupus familiaris
[13] = Bioavailability in monkey; format: ADME, organism-based, Macaca mulatta; details: rhesus monkey, in vivo; summary of the method: as §1
[14] = Bioavailability in dog; format: ADME, organism-based, Canis lupus familiaris; details: in vivo
[15] = Plasma clearance in monkey; format: ADME, organism-based, Macaca mulatta; details: rhesus monkey; summary of the method: as §1
Rattus norvegicus [16] = assay: Antiobesity activity in diet-induced obese Sprague-Dawley rat model assessed as suppression of overnight food intake at 3 mg/kg, po administered 1 hr before dark cycle for 14 days measured after […] of last dose; format: functional
Rattus norvegicus [17] = assay: Antiobesity activity in diet-induced obese Sprague-Dawley rat model assessed as suppression of overnight body weight change at 3 mg/kg, po administered 1 hr before dark cycle for 14 days measured after 18 hrs of last dose; format: functional

SMILES	IC50 (Cannabinoid receptor 2) [nM]	IC50 (Cannabinoid receptor 1) [nM]	further results
N#Cc1cc(-c2ccc(Cl)cc2)c(-c2ccc(Cl)cc2Cl)nc1Oc1ccc(F)c(F)c1			Activity (Rattus norvegicus [1]): 48%; Activity (Rattus norvegicus [2]): -8 g
CC(C)c1nc(OCc2ncon2)c2cc(-c3ccc(Cl)cc3)c(-c3ccccc3Cl)nc2n1	6300	1.1	
CC(C)c1nc2nc(-c3ccccc3Cl)c(-c3ccc(Cl)cc3)cc2c(=O)n1Cc1ncon1	9800	82	
CC(C)(C)c1nc2nc(-c3ccccc3Cl)c(-c3ccc(Cl)cc3)cc2c2n[nH]c(=O)n12	3800	1.9	half-life [3]: 5.6 h; Kp at 4 h [4]: 0.59; clearance [5]: 12 mL/min/kg; Activity (Rattus norvegicus [6]): 50%; bioavailability [7]: 33%; Activity (Rattus norvegicus [8]): -9 g; Kp at 0.25 h [9]: 0.14
Nc1nc(-c2ccc(Cl)cc2)nc2nc(-c3ccccc3Cl)c(-c3ccc(Cl)cc3)cc12	> 2000	16	
CC(C)(C)c1nc2nc(-c3ccccc3Cl)c(-c3cccc(Cl)c3)cc2c2n[nH]c(=O)n12	2700	34	
CC(C)(C)c1nc2nc(-c3ccc(C#N)cc3Cl)c(-c3ccc(Cl)cc3)cc2c2n[nH]c(=O)n12	19000		
CC(C)(C)c1nc2nc(-c3ccccc3C#N)c(-c3ccc(Cl)cc3)cc2c2n[nH]c(=O)n12	2400	3.2	Activity (Rattus norvegicus [6]): 25%; Activity (Rattus norvegicus [8]): -2 g
CC(C)(C)c1nc2nc(-c3ccccc3Cl)c(-c3ccc(C(F)(F)F)cc3)cc2c2n[nH]c(=O)n12	9200	1.1	
CC(C)(C)c1nc2nc(-c3ccccc3Cl)c(-c3cnccc3C#N)cc2c2n[nH]c(=O)n12	18000	100	
O=c1[nH]c(-c2ccc(Cl)cc2)nc2nc(-c3ccccc3Cl)c(-c3ccc(Cl)cc3)cc12	> 2000	59	
CC(C)(C)c1nc2nc(-c3ccccc3Cl)c(-c3ccc(C#N)cc3)cc2c2n[nH]c(=O)n12	18000	5.9	half-life [10]: 7.4 h; half-life [3]: 3.5 h; half-life [11]: 9.9 h; clearance [5]: 4 mL/min/kg; clearance [12]: 24 mL/min/kg; Activity (Rattus norvegicus [6]): 36%; bioavailability [7]: 53%; Activity (Rattus norvegicus [8]): -5 g; bioavailability [13]: 9.7%; bioavailability [14]: 2.1%; clearance [15]: 5.3 mL/min/kg
CC(=O)c1ccc(-c2cc3c(nc2-c2ccccc2Cl)nc(C(C)(C)C)n2c(=O)[nH]nc32)cc1	5800		
CC(C)(C)c1nc2nc(-c3ccc(Cl)cc3Cl)c(-c3ccc(Cl)cc3)cc2c(=O)[nH]1	5500	6	Activity (Rattus norvegicus [6]): 21%; Activity (Rattus norvegicus [8]): 1 g
CC(C)(C)c1nc(NCC(F)(F)CO)c2cc(-c3ccc(Cl)cc3)c(-c3ccccc3Cl)nc2n1	> 2000	9.5	Activity (Rattus norvegicus [6]): 39%; Activity (Rattus norvegicus [8]): -4 g
CC(=O)Nc1c(C(C)=O)c(=O)n(C)c2nc(-c3ccc(Cl)cc3Cl)c(-c3ccc(Cl)cc3)cc12 [NAPHTHYRIDINONE]			half-life [3]: > 8 h; Activity (Rattus norvegicus [6]): 68%; Activity (Rattus norvegicus [8]): -4 g; Kp at 0.25 h [9]: 0.9
C[C@H](NC(=O)C(C)(C)Oc1ccc(C(F)(F)F)cn1)[C@@H](Cc1ccc(Cl)cc1)c1cccc(C#N)c1 [TARANABANT]			Activity (Rattus norvegicus [16]): 49%; Activity (Rattus norvegicus [17]): -10 g

More lines, main results first:

IC50 (Cannabinoid receptor 2) [nM]	IC50 (Cannabinoid receptor 1) [nM]	SMILES	further results
> 2000	190	CC(C)c1nc(N)c2cc(-c3ccc(Cl)cc3)c(-c3ccccc3Cl)nc2n1	
> 2000	2500	Cc1nc(O)c2cc(-c3ccc(Cl)cc3)c(-c3ccccc3Cl)nc2n1	
12000	150	CCN(CC)C(=O)c1nc(NC(C)C)c2cc(-c3ccc(Cl)cc3)c(-c3ccccc3Cl)nc2n1	
1800	8.5	CN(C)c1nc(C(C)(C)C)nc2nc(-c3ccccc3Cl)c(-c3ccc(Cl)cc3)cc12	
8600	7.4	CC(C)(C)c1nc2nc(-c3ccccc3Cl)c(-c3ccc(Cl)cc3)cc2c(=O)[nH]1	
4900	40	CC(C)(C)c1nc(N)c2cc(-c3ccc(Cl)cc3)c(-c3ccccc3Cl)nc2n1	
1800	1.9	CC(C)(C)c1nc(N2CCNCC2)c2cc(-c3ccc(Cl)cc3)c(-c3ccccc3Cl)nc2n1	
2700	2.2	CCN(CC)c1nc(C(C)(C)C)nc2nc(-c3ccccc3Cl)c(-c3ccc(Cl)cc3)cc12	
5200		CC(C)(C)c1nc(N)c2cc(-c3ccc(Cl)cc3)c(-c3ccc(Cl)cc3Cl)nc2n1	
891	3	COc1ccc(-c2cc3c(nc2-c2ccccc2Cl)nc(C(C)(C)C)n2c(=O)[nH]nc32)cc1	
770	28	CN(C)c1ccc(-c2cc3c(nc2-c2ccccc2Cl)nc(C(C)(C)C)n2c(=O)[nH]nc32)cc1	
3400	8	CC(C)(C)c1nc2nc(-c3ccccc3Cl)c(-c3ccc(Cl)cc3)cc2c2nncn12	
7300	130	CC(C)c1nc2nc(-c3ccccc3Cl)c(-c3ccc(Cl)cc3)cc2c(=O)[nH]1	
> 2000	4.1	CC(C)Nc1nc(C(C)(C)C)nc2nc(-c3ccccc3Cl)c(-c3ccc(Cl)cc3)cc12	
1100	1500	Cc1nc(N)c2cc(-c3ccc(Cl)cc3)c(-c3ccccc3Cl)nc2n1	
9830	0.63	CC(C)(C)c1nc(-c2ccc(F)cc2)c2cc(-c3ccc(Cl)cc3)c(-c3ccccc3Cl)nc2n1	
8400	7.5	COc1nc(C(C)(C)C)nc2nc(-c3ccccc3Cl)c(-c3ccc(Cl)cc3)cc12	
> 2000	2.7	CC(C)(C)Nc1nc(C(C)(C)C)nc2nc(-c3ccccc3Cl)c(-c3ccc(Cl)cc3)cc12	
